ChEMBL document CHEMBL5247575 (J Med Chem, 2018)

Test system: Klebsiella pneumoniae
Assay: Synergistic antibacterial activity against Klebsiella pneumoniae 935/1884 producing KPC-3 assessed as cefepime MIC at 4 ug/ml by broth microdilution method
Type: functional
Conditions: dose 4 µg/ml

Row | Compound | MIC
1 | O=C(NNC(=O)[C@@H]1CC[C@@H]2CN1C(=O)N2OS(=O)(=O)O)[C@@H]1CCNC1 | ≤ 0.12 µg/mL

Test system: Klebsiella pneumoniae
Assay: Synergistic antibacterial activity against Klebsiella pneumoniae 935/1884 producing KPC-3 assessed as cefepime MIC at 8 ug/ml by broth microdilution method
Type: functional
Conditions: dose 8 µg/ml

Row | Compound | MIC
2 | O=C(NNC(=O)[C@@H]1CC[C@@H]2CN1C(=O)N2OS(=O)(=O)O)[C@@H]1CCNC1 | ≤ 0.12 µg/mL

Test system: Bacteria
Assay: Inhibition of bacteria PDC-3 assessed as half life using nitrocefin as substrate
Conditions: not given

Row | Compound | T1/2
3 | O=C(NNC(=O)[C@@H]1CC[C@@H]2CN1C(=O)N2OS(=O)(=O)O)[C@@H]1CCNC1 | 2.9 min

Test system: Klebsiella pneumoniae
Assay: Synergistic antibacterial activity against Klebsiella pneumoniae 972/1910 producing KPC-3 assessed as cefepime MIC at 8 ug/ml by broth microdilution method
Type: functional
Conditions: dose 8 µg/ml

Row | Compound | MIC
4 | O=C(NNC(=O)[C@@H]1CC[C@@H]2CN1C(=O)N2OS(=O)(=O)O)[C@@H]1CCNC1 | ≤ 0.12 µg/mL

Test system: Acinetobacter baumannii
Assay: Synergistic antibacterial activity against Acinetobacter baumannii PR381 producing OXA-24/40 assessed as cefepime MIC at 8 ug/ml by broth microdilution method
Type: functional
Conditions: dose 8 µg/ml

Row | Compound | MIC
5 | O=C(NNC(=O)[C@@H]1CC[C@@H]2CN1C(=O)N2OS(=O)(=O)O)[C@@H]1CCNC1 | 16 µg/mL

Test system: Acinetobacter baumannii
Assay: Synergistic antibacterial activity against ADC deleted Acinetobacter baumannii assessed as meropenem MIC at 8 ug/ml by broth microdilution method
Type: functional
Conditions: dose 8 µg/ml

Row | Compound | MIC
6 | O=C(NNC(=O)[C@@H]1CC[C@@H]2CN1C(=O)N2OS(=O)(=O)O)[C@@H]1CCNC1 | ≤ 0.12 µg/mL

Test system: Escherichia coli
Assay: Synergistic antibacterial activity against Escherichia coli DH10B transfected with pBC SK (-) KPC-2 assessed as cefepime MIC at 4 ug/ml by broth microdilution method
Type: functional
Conditions: dose 4 µg/ml

Row | Compound | MIC
7 | O=C(NNC(=O)[C@@H]1CC[C@@H]2CN1C(=O)N2OS(=O)(=O)O)[C@@H]1CCNC1 | ≤ 0.12 µg/mL

Biological target: not listed separately
Assay: Inhibition of bacteria ADC-7 assessed as apparent inhibition constant using nitrocefin as substrate
Conditions: not given

Row | Compound | Ki
8 | O=C(NNC(=O)[C@@H]1CC[C@@H]2CN1C(=O)N2OS(=O)(=O)O)[C@@H]1CCNC1 | 3.7 µM

Test system: Escherichia coli
Assay: Synergistic antibacterial activity against Escherichia coli DH10B transfected with pBC SK (-) KPC-3 assessed as cefepime MIC at 4 ug/ml by broth microdilution method
Type: functional
Conditions: dose 4 µg/ml

Row | Compound | MIC
9 | O=C(NNC(=O)[C@@H]1CC[C@@H]2CN1C(=O)N2OS(=O)(=O)O)[C@@H]1CCNC1 | ≤ 0.12 µg/mL

Test system: Klebsiella pneumoniae
Assay: Synergistic antibacterial activity against Klebsiella pneumoniae 901/1860 producing KPC-3 assessed as cefepime MIC at 4 ug/ml by broth microdilution method
Type: functional
Conditions: dose 4 µg/ml

Row | Compound | MIC
10 | O=C(NNC(=O)[C@@H]1CC[C@@H]2CN1C(=O)N2OS(=O)(=O)O)[C@@H]1CCNC1 | ≤ 0.12 µg/mL

Test system: Klebsiella pneumoniae
Assay: Antibacterial activity against Klebsiella pneumoniae jefferson 1775 producing OXA-48 by broth microdilution method
Type: functional
Conditions: not given

Row | Compound | MIC
11 | O=C(NNC(=O)[C@@H]1CC[C@@H]2CN1C(=O)N2OS(=O)(=O)O)[C@@H]1CCNC1 | > 16 µg/mL

Test system: Acinetobacter baumannii
Assay: Synergistic antibacterial activity against ADC deleted Acinetobacter baumannii transfected with pWH1266 OXA-23 assessed as meropenem MIC at 8 ug/ml by broth microdilution method
Type: functional
Conditions: dose 8 µg/ml
Outline: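 Broth microdilution per CLSI guidelines in frozen panels. Test compound held at fixed 8 mg/L while the partner β-lactam concentration was increased. Run in triplicate; modal MIC reported.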

Row | Compound | MIC
12 | O=C(NNC(=O)[C@@H]1CC[C@@H]2CN1C(=O)N2OS(=O)(=O)O)[C@@H]1CCNC1 | > 16 µg/mL

Test system: Acinetobacter baumannii
Assay: Synergistic antibacterial activity against Acinetobacter baumannii PR440 producing OXA-23/24/40 assessed as meropenem MIC at 4 ug/ml by broth microdilution method
Type: functional
Conditions: dose 4 µg/ml

Row | Compound | MIC
13 | O=C(NNC(=O)[C@@H]1CC[C@@H]2CN1C(=O)N2OS(=O)(=O)O)[C@@H]1CCNC1 | > 16 µg/mL

Test system: Acinetobacter baumannii
Assay: Synergistic antibacterial activity against Acinetobacter baumannii PR408 producing OXA-24/40 assessed as meropenem MIC at 4 ug/ml by broth microdilution method
Type: functional
Conditions: dose 4 µg/ml

Row | Compound | MIC
14 | O=C(NNC(=O)[C@@H]1CC[C@@H]2CN1C(=O)N2OS(=O)(=O)O)[C@@H]1CCNC1 | > 16 µg/mL

Test system: Klebsiella pneumoniae
Assay: Synergistic antibacterial activity against Klebsiella pneumoniae NY BS producing OXA-232 assessed as cefepime MIC at 8 ug/ml by broth microdilution method
Type: functional
Conditions: dose 8 µg/ml

Row | Compound | MIC
15 | O=C(NNC(=O)[C@@H]1CC[C@@H]2CN1C(=O)N2OS(=O)(=O)O)[C@@H]1CCNC1 | ≤ 0.12 µg/mL

Test system: Escherichia coli
Assay: Synergistic antibacterial activity against Escherichia coli DH10B transfected with pBR322-catI-KPC-2 assessed as meropenem MIC at 4 ug/ml by broth microdilution method
Type: functional
Conditions: dose 4 µg/ml
Outline: (§1)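 Broth microdilution per CLSI guidelines, using custom frozen panels. […] Each partner drug was also tested alone. MICs were run in triplicate and the modal value is reported.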

Row | Compound | MIC
16 | O=C(NNC(=O)[C@@H]1CC[C@@H]2CN1C(=O)N2OS(=O)(=O)O)[C@@H]1CCNC1 | ≤ 0.12 µg/mL

Test system: Acinetobacter baumannii
Assay: Synergistic antibacterial activity against Acinetobacter baumannii PR448 producing OXA-23 assessed as meropenem MIC at 4 ug/ml by broth microdilution method
Type: functional
Conditions: dose 4 µg/ml

Row | Compound | MIC
17 | O=C(NNC(=O)[C@@H]1CC[C@@H]2CN1C(=O)N2OS(=O)(=O)O)[C@@H]1CCNC1 | > 16 µg/mL

Test system: Escherichia coli
Assay: Synergistic antibacterial activity against Escherichia coli DH10B transfected with pBC SK (-) KPC-2 assessed as meropenem MIC at 4 ug/ml by broth microdilution method
Type: functional
Conditions: dose 4 µg/ml

Row | Compound | MIC
18 | O=C(NNC(=O)[C@@H]1CC[C@@H]2CN1C(=O)N2OS(=O)(=O)O)[C@@H]1CCNC1 | ≤ 0.12 µg/mL

Test system: Pseudomonas aeruginosa
Assay: Synergistic antibacterial activity against Pseudomonas aeruginosa 795 assessed as meropenem MIC at 8 ug/ml by broth microdilution method
Type: functional
Conditions: dose 8 µg/ml

Row | Compound | MIC
19 | O=C(NNC(=O)[C@@H]1CC[C@@H]2CN1C(=O)N2OS(=O)(=O)O)[C@@H]1CCNC1 | ≤ 0.12 µg/mL

Test system: Acinetobacter baumannii
Assay: Synergistic antibacterial activity against ADC deleted Acinetobacter baumannii transfected with pWH1266 producing OXA-24/40 assessed as meropenem MIC at 8 ug/ml by broth microdilution method
Type: functional
Conditions: dose 8 µg/ml

Row | Compound | MIC
20 | O=C(NNC(=O)[C@@H]1CC[C@@H]2CN1C(=O)N2OS(=O)(=O)O)[C@@H]1CCNC1 | > 16 µg/mL

Test system: Klebsiella pneumoniae
Assay: Synergistic antibacterial activity against Klebsiella pneumoniae CAV 1636 producing OXA-181 assessed as meropenem MIC at 4 ug/ml by broth microdilution method
Type: functional
Conditions: dose 4 µg/ml

Row | Compound | MIC
21 | O=C(NNC(=O)[C@@H]1CC[C@@H]2CN1C(=O)N2OS(=O)(=O)O)[C@@H]1CCNC1 | ≤ 0.12 µg/mL

Test system: Klebsiella pneumoniae
Assay: Synergistic antibacterial activity against Klebsiella pneumoniae 440/1360 producing KPC-2 assessed as meropenem MIC at 8 ug/ml by broth microdilution method
Type: functional
Conditions: dose 8 µg/ml
Outline: as §1

Row | Compound | MIC
22 | O=C(NNC(=O)[C@@H]1CC[C@@H]2CN1C(=O)N2OS(=O)(=O)O)[C@@H]1CCNC1 | ≤ 0.12 µg/mL

Test system: Escherichia coli
Assay: Synergistic antibacterial activity against Escherichia coli DH10B transfected with pBC SK (-) PDC-3 assessed as cefepime MIC at 8 ug/ml by broth microdilution method
Type: functional
Conditions: dose 8 µg/ml
Outline: as §1

Row | Compound | MIC
23 | O=C(NNC(=O)[C@@H]1CC[C@@H]2CN1C(=O)N2OS(=O)(=O)O)[C@@H]1CCNC1 | ≤ 0.12 µg/mL

Test system: Klebsiella pneumoniae
Assay: Synergistic antibacterial activity against Klebsiella pneumoniae NY BS producing OXA-232 assessed as meropenem MIC at 8 ug/ml by broth microdilution method
Type: functional
Conditions: dose 8 µg/ml

Row | Compound | MIC
24 | O=C(NNC(=O)[C@@H]1CC[C@@H]2CN1C(=O)N2OS(=O)(=O)O)[C@@H]1CCNC1 | ≤ 0.12 µg/mL

Test system: Acinetobacter baumannii
Assay: Synergistic antibacterial activity against Acinetobacter baumannii PR474 producing OXA-23/24/40 assessed as cefepime MIC at 8 ug/ml by broth microdilution method
Type: functional
Conditions: dose 8 µg/ml

Row | Compound | MIC
25 | O=C(NNC(=O)[C@@H]1CC[C@@H]2CN1C(=O)N2OS(=O)(=O)O)[C@@H]1CCNC1 | 8 µg/mL

Test system: Klebsiella pneumoniae
Assay: Synergistic antibacterial activity against Klebsiella pneumoniae 1315/2198 producing KPC-3 assessed as meropenem MIC at 8 ug/ml by broth microdilution method
Type: functional
Conditions: dose 8 µg/ml
Outline: as §1

Row | Compound | MIC
26 | O=C(NNC(=O)[C@@H]1CC[C@@H]2CN1C(=O)N2OS(=O)(=O)O)[C@@H]1CCNC1 | ≤ 0.12 µg/mL

Test system: Klebsiella pneumoniae
Assay: Synergistic antibacterial activity against Klebsiella pneumoniae 1108/1989 producing KPC-3 assessed as cefepime MIC at 8 ug/ml by broth microdilution method
Type: functional
Conditions: dose 8 µg/ml
Outline: as §1

Row | Compound | MIC
27 | O=C(NNC(=O)[C@@H]1CC[C@@H]2CN1C(=O)N2OS(=O)(=O)O)[C@@H]1CCNC1 | ≤ 0.12 µg/mL

Test system: Klebsiella pneumoniae
Assay: Synergistic antibacterial activity against Klebsiella pneumoniae CAV 1543 producing OXA-48 assessed as cefepime MIC at 8 ug/ml by broth microdilution method
Type: functional
Conditions: dose 8 µg/ml

Row | Compound | MIC
28 | O=C(NNC(=O)[C@@H]1CC[C@@H]2CN1C(=O)N2OS(=O)(=O)O)[C@@H]1CCNC1 | ≤ 0.12 µg/mL

Test system: Klebsiella pneumoniae
Assay: Synergistic antibacterial activity against Klebsiella pneumoniae 977/1916 producing KPC-3 assessed as meropenem MIC at 4 ug/ml by broth microdilution method
Type: functional
Conditions: dose 4 µg/ml

Row | Compound | MIC
29 | O=C(NNC(=O)[C@@H]1CC[C@@H]2CN1C(=O)N2OS(=O)(=O)O)[C@@H]1CCNC1 | ≤ 0.12 µg/mL

Test system: Klebsiella pneumoniae
Assay: Synergistic antibacterial activity against Klebsiella pneumoniae CAV 1543 producing OXA-48 assessed as meropenem MIC at 4 ug/ml by broth microdilution method
Type: functional
Conditions: dose 4 µg/ml

Row | Compound | MIC
30 | O=C(NNC(=O)[C@@H]1CC[C@@H]2CN1C(=O)N2OS(=O)(=O)O)[C@@H]1CCNC1 | ≤ 0.12 µg/mL

Test system: Klebsiella pneumoniae
Assay: Synergistic antibacterial activity against Klebsiella pneumoniae jefferson 1775 producing OXA-48 assessed as meropenem MIC at 4 ug/ml by broth microdilution method
Type: functional
Conditions: dose 4 µg/ml

Row | Compound | MIC
31 | O=C(NNC(=O)[C@@H]1CC[C@@H]2CN1C(=O)N2OS(=O)(=O)O)[C@@H]1CCNC1 | ≤ 0.12 µg/mL

Test system: Klebsiella pneumoniae
Assay: Synergistic antibacterial activity against Klebsiella pneumoniae 660/1568 producing KPC-3 assessed as meropenem MIC at 4 ug/ml by broth microdilution method
Type: functional
Conditions: dose 4 µg/ml
Outline: as §1

Row | Compound | MIC
32 | O=C(NNC(=O)[C@@H]1CC[C@@H]2CN1C(=O)N2OS(=O)(=O)O)[C@@H]1CCNC1 | ≤ 0.12 µg/mL

Test system: Pseudomonas aeruginosa
Assay: Synergistic antibacterial activity against Pseudomonas aeruginosa 839 assessed as cefepime MIC at 8 ug/ml by broth microdilution method
Type: functional
Conditions: dose 8 µg/ml

Row | Compound | MIC
33 | O=C(NNC(=O)[C@@H]1CC[C@@H]2CN1C(=O)N2OS(=O)(=O)O)[C@@H]1CCNC1 | ≤ 0.12 µg/mL

Test system: Acinetobacter baumannii
Assay: Synergistic antibacterial activity against Acinetobacter baumannii PR408 producing OXA-24/40 assessed as meropenem MIC at 8 ug/ml by broth microdilution method
Type: functional
Conditions: dose 8 µg/ml

Row | Compound | MIC
34 | O=C(NNC(=O)[C@@H]1CC[C@@H]2CN1C(=O)N2OS(=O)(=O)O)[C@@H]1CCNC1 | > 16 µg/mL

Test system: Klebsiella pneumoniae
Assay: Synergistic antibacterial activity against Klebsiella pneumoniae 1354/2241 producing KPC-3 assessed as meropenem MIC at 8 ug/ml by broth microdilution method
Type: functional
Conditions: dose 8 µg/ml
Outline: as §1

Row | Compound | MIC
35 | O=C(NNC(=O)[C@@H]1CC[C@@H]2CN1C(=O)N2OS(=O)(=O)O)[C@@H]1CCNC1 | ≤ 0.12 µg/mL
